B1: tRNA (parent)
chain: GUUCCGUUGGCGUAAUGGUAACGCGUCUCCCUCCUAAGGAGAAGACUGCGGGUUCGAGUCCCGUACGGAACG

Variants at the floor of the assay were thinned out. A value given as a limit tells only on which side of the number the result lay.

Variants of B1 are the subject of the data set. The experiment in a line: yeast fitness relative to wild type (ratio to wild type); higher = fitter; tRNA-Arg(CCU), competitive growth, 37 C, YPD. The method, boiled down: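 A pool of Saccharomyces cerevisiae strains, each with a tRNA-Arg(CCU) gene variant at the native genomic locus, was competed in YPD at 37°C for 24 hours across six parallel replicates. The variants had been chemically synthesised at a 3% per-site mutation rate over 69 sites, and gene amplicons before and after competition were read by 100-nucleotide paired-end sequencing. Darwinian fitness relative to wild type rested on changes in genotype frequencies. Genotypes required ≥ 100 starting reads, and estimates < 0.5 were set to 0.5.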
For G6A C24A A43C G52C C66G A69G, the yeast fitness was not above 0.5.
The same measure for A43G G52C: 0.643.
Next, C5G U7A A20C C60U A69U: 0.546.
The same measure for U3A U13G C22U A40U C66G: 0.627.
Consider U13C C30U C33U, for which the yeast fitness came out at 0.537.
The same measure for U19C C49A: 0.606; for C4U C5A A21G A43U C46U G51C C55U A65C: not above 0.5.
Next, C4G G63C: 0.622; A20U G23A C31U G39A G56A: not above 0.5; U13C U32G G39C G52C: not above 0.5.
Next, C5U U13G C33A A37C G52C: not above 0.5; A65G G67A: 1.03; C24U C31U A42G: 0.574.
Turning to C4G A42C, the yeast fitness came out at 0.78.
Next, C5G C11A C22G A36U G63A: not above 0.5; U7C C29G U47C U53G: not above 0.5.
Consider U26G C46U, for which the yeast fitness is 1.01.
Next, U7C C27U A45U G48A C66U: not above 0.5; C24U G68A: 0.697; C22A U32G A37U: not above 0.5.
Next, A21C C24G A65C G67C: 0.718.
Next, U8C C30U C31A C33G C60A: 0.586; C11U U32C: 0.933.
As to U2C A15C G23A C31G A45U, the yeast fitness came to 0.61.
Regarding G18C C31A, the yeast fitness amounted to 0.634.
Next, C4U G25A G48C C62A: 0.551; G39A G56C: 0.603.
Take U8G A36U: the yeast fitness was 0.515.
The same measure for A15G U16C C34U G44C: not above 0.5.
The same measure for U16A C24G U35G: not above 0.5; for C31G A36C C62G: not above 0.5.
Next, A20C C30G C62U: 0.554; U2C A42G C55U: not above 0.5; A42U A57C A69C: not above 0.5.
Regarding U13C U47C A65G, the yeast fitness was determined as 0.766.
Next, A57G C66G A69U: not above 0.5.
Next, C33U C55U C60U: not above 0.5; G18C C29U A37G: not above 0.5.
The same measure for C4G G10A C27G A45U C49G C55A: 0.617; for C5U U26A C33G C46U C55G C66A: 0.539.
As for A20U G25A A69C, the yeast fitness came out at 0.963.
Next, C30U C33A A36U A43U U54C G56A: 0.54; U16A U28A C49A: not above 0.5.
The same measure for A37G G51C C62G C66U: not above 0.5.
Turning to U8C G17A G41C A65U, the yeast fitness was not above 0.5.
Next, A15G C31G C66U: 0.601; U8C U16G G41C: not above 0.5.
The same measure for A14C C27G: 0.574.
For C24U C33U G41A C61U, the yeast fitness is not above 0.5.
The same measure for G17A A45C: 0.735; for A15C U28A C34G A43U: 0.564.
The same measure for G48A C55U A65C: 0.627; for A36U G48A C49A: not above 0.5; for U32G G39C A57U C62G: not above 0.5.
Next, A15G A21U U26C: 0.535; U19G C30U C62G: 0.603; A15C C34G C49G C66G G68C: 0.612.
On to G10C A14U U28A A57C, for which the yeast fitness is not above 0.5.
The same measure for A15C G56C: 0.685; for G9C C30U: 0.628.
Consider U32A A65G, for which the yeast fitness was found to be 0.719.
Consider A45C C66U, for which the yeast fitness was determined as 0.786.
Next, U7G G25C G67A: 0.682; A15U C22G G48C G63C A70C: not above 0.5; G9A G48C G68C: 0.603.
Next, C5G U47C C61A G68U: not above 0.5; U7A C24G C33U G41C: not above 0.5; G25C A45C: 1.06.
As to A14C C22G G52C A65U, the yeast fitness was not above 0.5.
For the variant C11A C31A G68C, the yeast fitness was not above 0.5.
For the variant G39C C46A A69C, the yeast fitness is 0.53.
The same measure for U8C A21U C34A A40C: 0.627; for G17A G38C A70C: not above 0.5; for C61A C62G: 0.619.
Next, G17C A37C A45U: 0.659; G9C G10C C33U: not above 0.5; C30U C34U G44C: not above 0.5.
For U32A C33G C66U A69U, the yeast fitness was not above 0.5.
For the variant A21G G58A, the yeast fitness stood at 1.01.
Next, C4U U54C C62U: 0.578; A40G G51C U59A C61A A69U: not above 0.5; C24G G44C G58C: 0.547.
Next, G17C U35C A37G G51C: not above 0.5; C11G U47G: not above 0.5; G10C U13A A21U U26C C31U A43U G58A G63C A70C: not above 0.5.
For U2C U13C C22G U26A, the yeast fitness was not above 0.5.
Next, A42G A69G: 0.749; U13A G18C C27U A40G G41A A45U: not above 0.5; U19C A20C C31A: not above 0.5.
Consider C4G A21U C33U A42G A57U, for which the yeast fitness is 0.683.
The same measure for G17C C22G A36C G39A A42G G63C: 0.842.
The same measure for C24A C29G U35A A43C: 0.929.
For C49U A65G, the yeast fitness came to 0.942.
With C11U A57G C61U, the yeast fitness was not above 0.5.
Next, C27U C33U C60G: 0.628.
Next, C27G G38A: 0.745.
Next, C5G G25C A37G: 0.504; C5G A20U C46U: 0.601.
U7C U26C A36G A42G G48C A65C: the yeast fitness is not above 0.5.
The same measure for G12A C27A G56C: 0.533; for C34G C55G U59C C60U: not above 0.5.
The same measure for G10A A15U A21C G25C: 0.533; for G18A C29U A37G: not above 0.5; for U2G U28G A45C G63C: not above 0.5.
Next, A20C A21G G56C C66U: not above 0.5; U47C C61U: 0.888.
G10A A40C: the yeast fitness was 0.771.
Next, A20C C29U C31G C61G: not above 0.5; C4G C30A A42C A69U: not above 0.5.
Next, A20G A40C A69G: 0.625.
The same measure for C22G C29G A36C G39C C46G G52A G67C: not above 0.5; for G10C G41C: 0.634; for U7A C29G U64C: not above 0.5.
Turning to C22U A65U, the yeast fitness amounted to 0.748.
Next, A20U U35C U59A: not above 0.5.
Turning to C11U U13G U19A C22G G25A, the yeast fitness is 0.604.
Regarding U16A C24A C30G C34U U47C, the yeast fitness is not above 0.5.
Next, A14G C62G G68A: not above 0.5.
On to U16C C27G A43C C62U, for which the yeast fitness was not above 0.5.
With G18A A20U U59G, the yeast fitness was not above 0.5.
Next, G23C U28A A36C: not above 0.5; C33U U59A: 0.67.
Next, C11G C22A C31U A42G: 0.659.
C49A G56A: the yeast fitness amounted to 0.831.
Next, U8C A21G C33U A36G A43U A65U A70G: not above 0.5; G23A C55U G63C: not above 0.5; U13A A15G C29A C61G: not above 0.5.
The same measure for C4A U32G A45G C49U A70U: not above 0.5; for G12C A43G G51C U59C C62G A70U: not above 0.5.
The same measure for U2G A42C U47A: 0.573; for U19C C24A: 0.601; for C5G C27U A36U C60G: not above 0.5.
Consider C5U G17A C49G C60A, for which the yeast fitness was not above 0.5.
The same measure for U8C A15C A45C C62G: 0.535; for G10C G12A A15G A36U C46U: not above 0.5; for G41C U47C: 0.937.
The same measure for C5G A42G A69C: 0.568.
In the case of A21G A42U G68C, the yeast fitness is 0.539.
As for G25C G39C, the yeast fitness is 0.685.
Next, C27G A36U A69C: not above 0.5; G17C A43U G56A A70U: not above 0.5.
For the variant U2A C5U G48A, the yeast fitness came out at 0.611.
The same measure for G9C C34U A45C G48C: not above 0.5; for U26C A37U U54A: not above 0.5.
The same measure for A15C G23C: 0.555; for A15C A42C G48A G50C A65G: 0.561.
Next, C33G G67U G68C A69U: not above 0.5; G6A C11A G52U: not above 0.5; U32C A40G: 0.66.
For the variant C29U U59G C66U, the yeast fitness was 0.732.
As for G9C G23A C33G, the yeast fitness is not above 0.5.
For the variant G23A A69U, the yeast fitness amounted to 0.726.
Next, G17A G56C G58C: 0.585.
Next, C5A A65U: 0.723; C4G C5G U26G A45C G67A: 0.664; C22G C27G C31G A37G C61G A69U: 0.758.
Take U2C C11A A40C: the yeast fitness came out at 0.553.
The same measure for A21G G51A: 0.836; for G12C U28C C49U U59A: not above 0.5.
Next, U3C C31U G48A: 0.734.
The same measure for U28C A57U: 0.823; for A20C C66G: 0.766; for G9A A36C G48A G67A: not above 0.5.
Turning to C11G A21U A40U U54A, the yeast fitness was 0.681.
Turning to G48A G51A U59C, the yeast fitness was 0.956.
The same measure for C4G G50C C55G C62G: not above 0.5; for C4U G10A C24U C46G G58A: not above 0.5.
